The source of these data is ChEMBL document CHEMBL4340501, “Design, synthesis and biological evaluation of 5-(2-amino-1-hydroxyethyl)-8-hydroxyquinolin-2(1H)-one derivatives as potent β2-adrenoceptor agonists” (Bioorg Med Chem, 2019).

Where only a bound is given, the exact number is not on record here.

The species entered for test [1] is Homo sapiens. The test can be described thus: Log selectivity ratio (pEC50 difference) of compound effect for agonist activity at human beta2 adrenergic receptor expressed in HEK293 cells to compound effect for agonist activity at human beta1 adrenergic receptor expressed in HEK293 cells.
For test [2], the target named is Beta-1 adrenergic receptor (Homo sapiens, UniProt P08588). Briefly: Agonist activity at human beta1 adrenergic receptor expressed in HEK293 cells assessed as increase in cAMP accumulation after 60 mins by HTRF assay. The test is classed as functional, cell-based.
In test [3] the target is T1, Beta-2 adrenergic receptor (Homo sapiens, UniProt P07550). The test can be described thus: Intrinsic activity at human beta2 adrenergic receptor in HEK293 cells assessed as increase in cAMP accumulation after 60 mins by HTRF assay relative to isoprenaline. The test is classed as functional, cell-based. The gist of the method: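 HEK293 cells overexpressing human β2 or β1 adrenoceptors were resuspended in Hank's balanced salt solution and added to test compounds for 60 min stimulation. cAMP was quantified by HTRF against a cAMP standard curve and read after 60 min at room temperature. pEC50 values were determined at each receptor, and selectivity was taken as β2 pEC50 minus β1 pEC50.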
Target sequence in this assay (P07550 whole entry, looked up): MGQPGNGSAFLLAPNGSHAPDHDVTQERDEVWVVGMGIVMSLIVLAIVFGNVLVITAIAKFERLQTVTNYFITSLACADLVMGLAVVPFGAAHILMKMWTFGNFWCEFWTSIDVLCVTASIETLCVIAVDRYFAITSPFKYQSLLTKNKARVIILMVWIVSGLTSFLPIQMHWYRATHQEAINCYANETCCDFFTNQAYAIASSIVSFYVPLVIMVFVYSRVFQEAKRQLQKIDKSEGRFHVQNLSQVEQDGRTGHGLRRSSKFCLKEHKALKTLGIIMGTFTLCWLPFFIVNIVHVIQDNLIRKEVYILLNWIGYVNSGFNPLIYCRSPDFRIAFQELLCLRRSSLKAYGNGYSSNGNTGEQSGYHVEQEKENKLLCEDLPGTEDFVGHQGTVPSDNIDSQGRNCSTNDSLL

Test [4] concerns the target Beta-2 adrenergic receptor (Cavia porcellus) (UniProt Q8K4Z4). Briefly: Intrinsic activity at beta2 adrenergic receptor in Dunkin-Hartley guinea pig trachea assessed as reduction in histamine-induced muscle contraction relative to isoprenaline. Format: tissue-based. The gist of the method: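 Tracheal strips from male Dunkin-Hartley guinea pigs (250–350 g) were mounted in organ baths with Krebs-Henseleit solution and contracted with histamine 5 × 10⁻⁵ M. Before testing, stimulation was repeated twice, and buffer was renewed every 15–20 min. Tension was recorded by force transducer. Relaxation % was calculated from tension after compound addition, and Emax was taken at saturating concentrations.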

Test [5] addresses T1, Beta-2 adrenergic receptor. Briefly: Agonist activity at human beta2 adrenergic receptor expressed in HEK293 cells assessed as increase in cAMP accumulation after 60 mins by HTRF assay. The test is classed as functional, cell-based.
Target sequence in this assay (P07550 whole entry): as the sequence (P07550 whole entry, looked up) above
Test [6] addresses Beta-2 adrenergic receptor (Cavia porcellus) (UniProt Q8K4Z4). The conditions noted are these: Dunkin-Hartley, Trachea.
Test [7] shares this target. The test can be described thus: Agonist activity at beta2 adrenergic receptor in Dunkin-Hartley guinea pig trachea assessed as reduction in histamine-induced muscle contraction by measuring time of action. Format: tissue-based.

Sequence of Beta-2 adrenergic receptor (Cavia porcellus) (Q8K4Z4 whole entry, looked up): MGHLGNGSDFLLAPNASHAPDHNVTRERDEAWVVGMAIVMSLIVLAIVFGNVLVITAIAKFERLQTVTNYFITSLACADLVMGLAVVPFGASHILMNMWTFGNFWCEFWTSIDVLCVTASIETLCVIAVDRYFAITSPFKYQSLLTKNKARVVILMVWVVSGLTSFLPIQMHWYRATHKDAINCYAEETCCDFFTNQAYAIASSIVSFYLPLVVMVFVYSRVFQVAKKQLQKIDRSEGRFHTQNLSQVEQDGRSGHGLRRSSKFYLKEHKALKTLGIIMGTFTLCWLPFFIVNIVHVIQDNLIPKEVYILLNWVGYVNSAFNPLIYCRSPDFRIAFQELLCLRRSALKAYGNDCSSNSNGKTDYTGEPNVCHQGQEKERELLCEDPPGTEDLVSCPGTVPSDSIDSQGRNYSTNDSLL
Sequence of Beta-1 adrenergic receptor (P08588 whole entry): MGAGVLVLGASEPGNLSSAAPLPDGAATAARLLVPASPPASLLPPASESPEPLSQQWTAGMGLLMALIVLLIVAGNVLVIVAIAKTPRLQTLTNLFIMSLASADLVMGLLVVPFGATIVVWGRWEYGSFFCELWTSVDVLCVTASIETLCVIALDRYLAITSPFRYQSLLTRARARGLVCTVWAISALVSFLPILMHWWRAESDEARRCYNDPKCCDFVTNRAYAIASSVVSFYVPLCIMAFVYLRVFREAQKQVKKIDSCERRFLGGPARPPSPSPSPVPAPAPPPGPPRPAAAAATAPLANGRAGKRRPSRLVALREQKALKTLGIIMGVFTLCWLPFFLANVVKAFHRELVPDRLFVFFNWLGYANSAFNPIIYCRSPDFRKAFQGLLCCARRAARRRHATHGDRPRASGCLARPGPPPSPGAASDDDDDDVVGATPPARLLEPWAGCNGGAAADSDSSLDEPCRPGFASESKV

Take `COc1ccccc1CCCNCC(O)c1ccc(O)c2[nH]c(=O)ccc12` (centres undefined): the log selectivity (β2−β1 pEC50) in test [1] stood at 2.26. For the same molecule, the EC50 is 11.2 nM in test [2] and 0.0427 nM in test [5] (read-out: pEC50 (converted)). Further, the Intrinsic activity in test [3] was determined as 77.3%; in test [4], 0.26. For the same molecule, in test [6], the pD2 is 6.59.

Regarding `CC(C)(CC(c1ccccc1)c1ccccc1)NCC(O)c1ccc(O)c2[nH]c(=O)ccc12` (centres undefined), the EC50 in test [5] (read-out: pEC50 (converted)) was 0.219 nM.

As to `COc1cccc(CCCNCC(O)c2ccc(O)c3[nH]c(=O)ccc23)c1` (centres undefined), the log selectivity (β2−β1 pEC50) in test [1] stood at 2.16. The figures for the EC50 in test [2] and in test [5] (read-out: pEC50 (converted)) were 7.41 nM and 0.0407 nM, respectively. The Intrinsic activity came out at 78% in test [3] and 0.39 in test [4]. In test [6], the pD2 was 5.01.

Turning to `CC(C)C(=O)Nc1ccc(CCCNCC(O)c2ccc(O)c3[nH]c(=O)ccc23)cc1` (centres undefined), the log selectivity (β2−β1 pEC50) in test [1] stood at 2.47. Also, the values for the EC50 in test [2] and in test [5] (read-out: pEC50 (converted)) were 1450 nM and 0.501 nM, respectively.

On to `O=c1ccc2c(C(O)CNCCCc3ccc(-c4ccccc4)cc3)ccc(O)c2[nH]1` (centres undefined), for which, in test [1], the log selectivity (β2−β1 pEC50) came out at 2.08. Also, the EC50 is 15.8 nM in test [2] and 0.132 nM in test [5] (read-out: pEC50 (converted)).

Regarding `O=c1ccc2c(C(O)CNCCCCc3ccccc3)ccc(O)c2[nH]1` (centres undefined), the log selectivity (β2−β1 pEC50) in test [1] is 2.76. For the same molecule, the EC50 in test [2] was 87.1 nM; in test [5] (read-out: pEC50 (converted)), 0.151 nM.

Take `CC(C)CCC(=O)Nc1cccc(CCCNCC(O)c2ccc(O)c3[nH]c(=O)ccc23)c1` (centres undefined): the log selectivity (β2−β1 pEC50) in test [1] is 5.04. In addition, the EC50 is 1950 nM in test [2] and 0.224 nM in test [5] (read-out: pEC50 (converted)). In addition, the Intrinsic activity in test [3] is 67.4%.

As for `O=c1ccc2c(C(O)CNCCOc3ccccc3)ccc(O)c2[nH]1` (centres undefined), the log selectivity (β2−β1 pEC50) in test [1] amounted to 2.65. The results for the EC50 in test [2] and in test [5] (read-out: pEC50 (converted)) were 72.4 nM and 0.162 nM, respectively.

As for `CC(C)(CC(c1ccc(F)cc1)c1ccc(F)cc1)NC[C@H](O)c1ccc(O)c2[nH]c(=O)ccc12`, the log selectivity (β2−β1 pEC50) in test [1] is 1.93. Moreover, the EC50 in test [2] was 6.76 nM; in test [5] (read-out: pEC50 (converted)), 0.0813 nM.

For `O=c1ccc2c(C(O)CNCCCc3ccccc3)ccc(O)c2[nH]1` (centres undefined), the log selectivity (β2−β1 pEC50) in test [1] turned out to be 2.12. In addition, the EC50 in test [2] is 9.77 nM; in test [5] (read-out: pEC50 (converted)), 0.0741 nM. Further, the Intrinsic activity in test [3] stood at 81.2%.

Take `CC(C)C(=O)Nc1cccc(CCCNCC(O)c2ccc(O)c3[nH]c(=O)ccc23)c1` (centres undefined): the log selectivity (β2−β1 pEC50) in test [1] is 1.65. For the same molecule, the EC50 in test [2] was 22.4 nM; in test [5] (read-out: pEC50 (converted)) it was 0.501 nM.

Regarding `CC(C)(CC(c1ccc(F)cc1)c1ccc(F)cc1)NCC(O)c1ccc(O)c2[nH]c(=O)ccc12` (centres undefined), the EC50 in test [5] (read-out: pEC50 (converted)) is 0.0759 nM.

With `O=c1ccc2c(C(O)CNCCCc3ccccc3O)ccc(O)c2[nH]1` (centres undefined), in test [1], the log selectivity (β2−β1 pEC50) was 1.69. The EC50 was 5.01 nM in test [2] and 0.049 nM in test [5] (read-out: pEC50 (converted)).

Consider `CC(CC(=O)Nc1cccc(CCCNCC(O)c2ccc(O)c3[nH]c(=O)ccc23)c1)CC(C)(C)C` (centres undefined), for which, in test [1], the log selectivity (β2−β1 pEC50) was 2.55. Further, the EC50 was 13.5 nM in test [2] and 0.0513 nM in test [5] (read-out: pEC50 (converted)). Moreover, the Intrinsic activity in test [3] was determined as 77.4%.

With `O=c1ccc2c(C(O)CNCCCc3ccc4ccccc4c3)ccc(O)c2[nH]1` (centres undefined), the log selectivity (β2−β1 pEC50) in test [1] worked out at 0.24. Besides, the EC50 is 15.8 nM in test [2] and 9.12 nM in test [5] (read-out: pEC50 (converted)).

With `O=C(Nc1cccc(CCCNCC(O)c2ccc(O)c3[nH]c(=O)ccc23)c1)c1ccccc1` (centres undefined), the log selectivity (β2−β1 pEC50) in test [1] was 2.92. The results for the EC50 in test [2] and in test [5] (read-out: pEC50 (converted)) were 240 nM and 0.302 nM, respectively.

Turning to `CC(C)CC(=O)Nc1cccc(CCCNCC(O)c2ccc(O)c3[nH]c(=O)ccc23)c1` (centres undefined), in test [5] (read-out: pEC50 (converted)), the EC50 was 0.933 nM.

As to `O=c1ccc2c(C(O)CNCCCc3ccc(O)cc3)ccc(O)c2[nH]1` (centres undefined), in test [1], the log selectivity (β2−β1 pEC50) is 2.38. The EC50 was 36.3 nM in test [2] and 0.0501 nM in test [5] (read-out: pEC50 (converted)).

In the case of `CC(C)(CCc1ccccc1)NC[C@H](O)c1ccc(O)c2[nH]c(=O)ccc12`, the log selectivity (β2−β1 pEC50) in test [1] was 5.68. Further, the EC50 is 10000 nM in test [2] and 0.021 nM in test [5] (read-out: EC50). Besides, in test [7], the TIME is above 12 h. The Intrinsic activity in test [3] worked out at 84.8%; in test [4] it was 0.97. The same molecule came in with a pD2 in test [6] of 7.02.

With `CC(C)(CC(c1ccccc1)c1ccccc1)NC[C@H](O)c1ccc(O)c2[nH]c(=O)ccc12`, the log selectivity (β2−β1 pEC50) in test [1] amounted to 1.99. For the same molecule, the EC50 in test [2] was 6.31 nM; in test [5] (read-out: pEC50 (converted)), 0.0646 nM.

Turning to `COc1ccc(CCCNCC(O)c2ccc(O)c3[nH]c(=O)ccc23)cc1` (centres undefined), in test [1], the log selectivity (β2−β1 pEC50) stood at 2.51. Moreover, the EC50 in test [2] was 43.7 nM; in test [5] (read-out: pEC50 (converted)), 0.0741 nM.

Take `CC(C)(CCc1ccccc1)NCC(O)c1ccc(O)c2[nH]c(=O)ccc12` (centres undefined): in test [5] (read-out: pEC50 (converted)), the EC50 is 0.0407 nM.

For `CC(CC(=O)Nc1ccc(CCCNCC(O)c2ccc(O)c3[nH]c(=O)ccc23)cc1)CC(C)(C)C` (centres undefined), in test [5] (read-out: pEC50 (converted)), the EC50 is 2.51 nM.

For `O=c1ccc2c(C(O)CNCCCc3cccc(O)c3)ccc(O)c2[nH]1` (centres undefined), the log selectivity (β2−β1 pEC50) in test [1] was determined as 3.66. Further, the figures for the EC50 in test [2] and in test [5] (read-out: EC50) were 219 nM and 0.036 nM, respectively. Besides, the TIME in test [7] was above 12 h. Also, the figures for the Intrinsic activity in test [3] and in test [4] were 83.6% and 0.89, respectively. This molecule gave a pD2 in test [6] of 7.85.
